Source: PubChem (several laboratories)
Rows were chosen to be rich in hits. Some 2.7% of all compounds tested hit in one or more screens of this group.
Yeast growth inh: reduces growth of yeast BB579 in restrictive medium; S. cerevisiae BB579 growth, OD615, 48 h; inhibition, % at 10 µM; 140,000 tested, 0.51% active; AID 804;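 active = inhibition above a set limit, 3 SD over the mean compound inhibition, cut at about 44% in these data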
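System: Saccharomyces cerevisiae DeaD strain BB579, replicative lifespan model yeast. Buffer or medium: restrictive glucose-based CSMM-D medium. Doses: one dose, 10 µM compound with 0.25% DMSO. Timing: 4 h preincubation and 48 h exposure at 30 °C. Detection: turbidity as optical density at 615 nm. Benchmarks: amphotericin B 10 µg/mL, positive.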
sdo1 growth: sdo1-depleted yeast growth rescue. AID 817. z-score at 10 µM. 140,000 tested, 0.21% active. S. cerevisiae sdo1-depleted JHY4D growth rescue, OD600 30 h; stronger effect = higher value; pdr5 snq2 efflux-pump mutant strain;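 active = z-score above 3 at both the 24 hr and the 30 hr optical density reads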;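 also: z-score against mean and SD of all compound wells on the same plate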
Yeast life ext: yeast lifespan extension | 130,000 tested, 0.68% active | S. cerevisiae growth with nicotinamide, OD615; deaD strain in restrictive glucose medium | inhibition of the nicotinamide effect, % at 10 µM;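 active = inhibition above a set limit, placed 3 SD over the median of all compounds, cut at about 26% in these data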;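 also: 0% = nicotinamide-treated wells and 100% = cells grown without nicotinamide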
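Material: Modified budding yeast, DeaD strain | Medium: Restrictive glucose medium | Probe or stimulus: 1.5 mM nicotinamide | Dosing: Single dose 10 µM compound, 0.25% DMSO | Times: 48 h at 30 °C | Technique: OD615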
RAM inhibit: blocks the yeast RAM network. S. cerevisiae dse1pr::URA3 reporter, 5-FOA growth OD615, 2 d; analog-sensitive cbk1-as2 kinase mutant strain. inhibition, % at 50 µM. 190,000 tested, 1.8% active;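 active = inhibition above a set limit, 3 SD over mean compound inhibition, cut at about 8.4% in these data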;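 also: 0% = DMSO-only wells with no growth and 100% = 10 µM 1-NA-PP1 full growth; inhibition rescues growth on 5-FOA so higher OD means more RAM inhibition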
Active calls of the source: *; / = no result shown.

SMILES | Yeast growth inh | sdo1 growth | Yeast life ext | RAM inhibit
Cc1[nH]n(-c2nc(-c3ccc(Cl)cc3)cs2)c(=O)c1N=Nc1ccc(O)cc1 | / | / | / | 9.8*
CCOC(=O)c1cc(C#N)c(N2CCN(c3ccccn3)CC2)nc1-c1ccccc1 | / | / | / | -0.6
COc1ccc2c(c1)C1CC(C)(NC(=O)C1S(=O)(=O)c1ccc(F)cc1)O2 (stereo not drawn) | -16.5 | -0.32 | 1.6 | 1.6
COc1ccccc1NS(=O)(=O)c1ccc(NC(=O)c2ccncc2)cc1 | / | / | / | 0.6
Oc1ccc2ccccc2c1N=Nc1ccccn1 | 90.4* | -0.17 | -7.4 | 1.1
O=C(CCCc1nc2ccccc2s1)N1CCN(S(=O)(=O)c2cccs2)CC1 | -33.5 | 0.02 | -7.8 | 8.8*
COc1ccc(CNC(=O)CN(Cc2ccccc2)S(=O)(=O)c2ccc(Cl)cc2)cc1 | -28.9 | -0.83 | -15.1 | 9.2*
Oc1ccc(-c2csc(-c3ccccc3)n2)cc1O | 82.6* | -2.47 | -20.4 | -1.8
O=C(Nc1cccnc1)c1c(O)c2cccc3c2n(c1=O)CC3 | -34.9 | -1.68 | 62.2* | -0.9
COc1ccc(-c2noc(CSc3nnc(Cc4ccccc4)n3-c3ccc(Cl)cc3)n2)cc1 | -33.8 | -1.76 | -3.8 | 10.5*
Cn1c(-c2ccc(F)cc2)cnc1NCc1ccc(F)cc1 | -58.5 | 0.2 | 9.4 | 1.9
COc1ccc(/C=C/C(=O)c2ccoc2)cc1 | -40.2 | -0.9 | -13.6 | -0.3
Cc1ccc(CSc2ccc3nnc(-c4cccnc4)n3n2)cc1 | -56.5 | -0.73 | 1.7 | 1.7
Nc1nc2sc3c(c2c(=O)s1)CCCC3 | 52.8* | -1.38 | -20.9 | -1.5
O=C1OC(c2ccccc2)=NC12CC2c1ccc(Cl)cc1 (stereo not drawn) | 1.3 | -0.83 | 30.1* | 1.1
Cc1cccc(COc2ncnc3nc[nH]c23)c1 | -15.9 | -0.31 | 10.1 | -0.6
CNC(=O)COC(=O)COc1ccc2c(C)cc(=O)oc2c1 | / | / | / | -0.4
Cc1c(NC(=O)C(C)n2cc([N+](=O)[O-])cn2)c(=O)n(-c2ccccc2)n1C (stereo not drawn) | / | / | / | 1.2
C=CCn1cc(C(=O)OCC)c(=O)c2ccc(F)cc21 | / | / | / | 1.0
COc1ccc(-c2cc(=O)oc3cc(OC(=O)C4CCCCC4)ccc23)cc1 | -13.3 | -0.21 | 4.5 | 11.1*
COc1ccc([N+](=O)[O-])cc1NC(=O)CSc1ncccn1 | / | / | / | 3.4
CCOc1ccccc1C(=O)N[C@H](C(=O)OCc1cc(=O)oc2cc(C)ccc12)C(C)C | -30.0 | -0.58 | 6.7 | 9.7*
CCCc1cc(-c2n[nH]c(=S)n2CC)cs1 | / | / | / | -0.7
COC(=O)c1nnn(CC(=O)NC(=O)Nc2cccc(Cl)c2C)c1C(=O)OC | / | / | / | 1.0
CCOC(=O)C1=C(O)c2ccccc2C(=O)/C1=C\c1ccc(CC)cc1 | -17.7 | -2.02 | 22.7 | 6.0
SMILES | Yeast growth inh | sdo1 growth | Yeast life ext | RAM inhibit
COc1nc(Nc2ccc([N+](=O)[O-])cc2)nc(NC2CCCCC2)n1 | / | / | / | -0.2
COc1ccc(N2CC(C(=O)Nc3nnc(SCc4ccccn4)s3)CC2=O)cc1 (stereo not drawn) | -15.9 | 0.49 | -2.4 | 1.4
O=C(c1cncc(Br)c1)N1CCc2ccccc2C1 | -53.8 | 0.08 | 43.1* | 0.0
Cc1nn(C(C)(C)C)c(OC(=O)c2ccco2)c1Sc1ccccc1 | -32.8 | -0.92 | 46.8 | 5.8
O=C(CSc1nnc(-c2ccccc2)o1)c1ccc2c(c1)OCCO2 | -37.8 | -0.3 | -7.3 | 8.4*
COc1ccc(CN2C(=O)/C(=C/c3ccncc3)SC2=S)cc1 | -32.6 | -1.39 | 48.1* | -1.7
Cc1cccc(NC(=O)COC(=O)c2ccc3c(=O)n4c(nc3c2)CCC4)c1 | -27.8 | 0.23 | -3.4 | 1.3
CN(c1ccccc1)P(=O)(N(C)c1ccccc1)N(C)c1ccccc1 | / | / | / | 1.7
O=C(c1ccccn1)N(c1ccccc1)C1(C(=O)NC2CCCCC2)CCCCC1 | / | / | / | 5.3
Cc1ccc(O)c(-c2cc(C(F)(F)C(F)F)nc(-c3ccccc3)n2)c1 | -13.8 | -0.3 | 6.3 | 9.6*
Cc1ccc(C(=O)C2C(=O)c3ccccc3C2=O)cc1 | -43.7 | 0.64 | 69.3* | -0.8
C#CCNC(=O)C(C)c1ncc(C(F)(F)F)cc1Cl (stereo not drawn) | / | / | / | -1.2
C=CCOc1ccc2nnc(C)n2n1 | 2.6 | 1.39 | 1.5 | -0.7
O=C(CSCC(=O)OCC(=O)c1ccc(Br)cc1)Nc1cccc2ccccc12 | -43.8 | -0.54 | -17.0 | 10.4*
CC1=NN(c2nc(-c3ccc(C)cc3)cs2)C(=O)C1N=Nc1ccc2ccccc2c1 (stereo not drawn) | -45.0 | 0.18 | -1.5 | 10.6*
Cc1ccc(C(=O)NNC(=S)NC(=O)COc2ccccc2)cc1 | -29.6 | 0.73 | -0.2 | 2.9
O=C(Nc1cccc(Cl)c1)c1cc(S(=O)(=O)NCCc2ccc(Cl)cc2)ccc1F | -26.1 | -2.15 | 0.1 | 10.4*
Cc1ccc(Nc2nnc(SCc3cc(=O)n4cc(C)ccc4n3)s2)cc1 | -6.3 | -1.17 | -1.9 | 10.8*
O=C(NCCCn1ccnc1)c1cc2cc([N+](=O)[O-])ccc2oc1=O | -26.7 | 0 | 5.4 | -0.5
O=C(NCCNC1CCC(c2ccccc2)CC1)c1cccs1 (stereo not drawn) | / | / | / | 1.4
CCc1ccc(C(=O)CN2C(=O)NC(C)(CCc3ccccc3)C2=O)cc1 (stereo not drawn) | -27.7 | -0.43 | 46.2* | 5.4
COc1ccc(CSc2nnc(Cc3sc(-c4ccccc4)nc3-c3ccccc3)o2)cc1 | -102.4 | 0.19 | 0.2 | 9.6*
Oc1nc(Nc2cccc(Cl)c2)sc1/C=C1\C=Nc2ccccc21 | -11.3 | 0.09 | -4.6 | 3.0
Cc1ccc(NC(=S)N(Cc2cccc(Br)c2)CC2CCC(C(=O)O)CC2)cc1Cl (stereo not drawn) | / | / | / | 3.4
CCN(CC)c1ccc(/C=C(\C#N)c2ccccn2)cc1 | -23.3 | -0.95 | -1.4 | 0.0
SMILES | Yeast growth inh | sdo1 growth | Yeast life ext | RAM inhibit
COc1cc(OC)cc(C(=O)N[C@H](C(=O)OCc2cc(=O)oc3cc(C)ccc23)C(C)C)c1 | 14.7 | -0.63 | -4.3 | 7.2
Cc1cc(C)c(S(=O)(=O)N2CCCCC2)c(C)c1N(C)S(=O)(=O)c1ccccc1 | -2.0 | -0.57 | -9.5 | 6.3
CCOc1cc(/C=C2/C(=O)ON=C2C)ccc1OCc1ccc(F)cc1 | -30.3 | -0.46 | 1.2 | 9.9*
CCOc1ccc2nc(NCCCNS(=O)(=O)c3ccccc3)c(C#N)cc2c1 | -22.6 | -1.6 | -9.4 | 9.7*
c1ccc(Cn2cc(CN3CCCO3)c(-c3ccc4c(c3)OCO4)n2)cc1 | / | / | / | 4.8
COc1cc(C(=O)NCCC(C)C)ccc1OCc1ccc(Cl)cc1Cl | -34.6 | -0.39 | 4.8 | 9.8*
O=C1c2ccccc2NC(c2cnc3ccccc3n2)N1O (stereo not drawn) | -42.6 | 0 | 57.3* | -0.7
COc1ccc(N2Cc3cccc(C(=O)O)c3C2=O)cc1 | 9.2 | -0.65 | 28.5* | 2.2
CCOC(=O)C(=NCCCN(C)C)NNc1ccc(Br)cc1 | 92.4* | -1.68 | -10.0 | -1.6
